High-throughput results as filed in PubChem BioAssay.
Compounds with a hit are over-represented: about 4.3% of the library has one in this group of screens.
TAAR1 ag: agonists of human TAAR1. 360,000 compounds, 0.99% hits. Q96RJ0. activation, % at 3 µM. CHO RD-HGA16 TAAR1, Fluo-8 calcium fluorescence; vehicle wells 0%, saturating PEA agonist 100%. AID 624467;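 active = activation above the mean activation of all test compounds in the run plus 3 SD, cut at about 38% in these data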
Target sequence (Q96RJ0 whole entry, looked up): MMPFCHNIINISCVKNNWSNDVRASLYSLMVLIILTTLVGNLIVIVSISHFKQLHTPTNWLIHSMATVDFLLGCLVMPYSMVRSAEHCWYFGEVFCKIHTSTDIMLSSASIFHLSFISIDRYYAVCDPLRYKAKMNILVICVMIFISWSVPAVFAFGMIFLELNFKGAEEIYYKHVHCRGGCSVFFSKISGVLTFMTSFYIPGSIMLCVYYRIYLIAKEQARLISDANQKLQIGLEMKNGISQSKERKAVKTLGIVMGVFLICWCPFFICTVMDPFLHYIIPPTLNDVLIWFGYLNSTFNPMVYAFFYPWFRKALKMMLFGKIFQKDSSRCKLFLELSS
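System: CHO-derived RD-HGA16 cells with stable Gα16 and human TAAR1 / Times: 17-24 h plating, Fluo-8 75 min 37 °C, 30 min RT / Technique: calcium-sensitive Fluo-8 signal, excitation 470-495, emission 515-575 nm / Measure: % activation relative to PEA EC100 response / Benchmarks: DMSO and PEA EC100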
MC4R antagonist: blocks human MC4R cAMP signaling; P32245; MC4R-expressing cells, MTII-stimulated cAMP, LANCE TR-FRET; inhibition, % at 6.5 µM; 360,000 compounds, 0.48% hits; AID 540295;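 active = inhibition above its plate's cutoff, the mean of tested wells on that plate plus 3 SD, cut at about 29% in these data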;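 also: 0% = Melanotan II alone and 100% = Melanotan II plus saturating MCL0020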
Target sequence (P32245 whole entry, looked up): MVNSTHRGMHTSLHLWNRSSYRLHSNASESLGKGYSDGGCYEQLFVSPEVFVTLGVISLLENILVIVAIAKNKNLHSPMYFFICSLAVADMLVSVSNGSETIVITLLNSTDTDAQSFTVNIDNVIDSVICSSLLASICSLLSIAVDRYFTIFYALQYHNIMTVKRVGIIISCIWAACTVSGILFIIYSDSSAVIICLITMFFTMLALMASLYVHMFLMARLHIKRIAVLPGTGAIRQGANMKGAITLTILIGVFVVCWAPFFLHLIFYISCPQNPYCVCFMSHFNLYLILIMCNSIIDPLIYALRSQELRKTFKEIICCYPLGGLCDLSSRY
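material = U2OS cells stably expressing human melanocortin 4 receptor (MC4R) | also added = Melanotan II challenge | dosing = single nominal compound dose of 6.5 µM | detection = TR-FRET with Eu-cAMP and labeled anti-cAMP, 671 nm | replication = singlicate | timing = compound 30 min, challenge 1 h, detection 1 h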
TAAR1 antagonist: antagonists of human TAAR1. inhibition, % at 3 µM. 360,000 compounds, 1.5% hits. CHO RD-HGA16 TAAR1, Fluo-8 calcium fluorescence, antagonist. Q96RJ0;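 active = inhibition above a per-plate cutoff, the mean inhibition of test compounds on that plate plus 3 SD, cut at about 49% in these data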;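 also: 0% = DMSO plus EC80 beta-PEA response and 100% = DMSO alone without agonist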
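Test system – hTAAR1-expressing CHO RD-HGA16 cells, Gα16-coupled · Reagent – β-PEA at EC80 concentration, post-compound challenge · Compound dosing – 3 µM, single point · Timing – 140 s kinetic read after compound, 140 s after agonist · Detection – Fluo-8 intracellular calcium dye fluorescence, real-time kinetic reads · Control set – DMSO and EC80 PEA controls · Repeats – n of 1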
m5-HT2A agonist: agonists of mouse serotonin 5-HT2A receptor (HTR2A) | P35363 | CHO-K1 mHTR2A beta-arrestin complementation, luminescence; percent of 30 µM serotonin response | activation, % at 7.6 µM | 360,000 compounds, 0.66% hits;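 active = activation above a run cutoff, the mean activation of all tested compounds plus 3 SD, cut at about 14% in these data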;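 also: 0% = plate median of compound wells and 100% = 30 µM serotonin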
Beta2AR agonist: activates human beta-2 adrenergic receptor causing internalization | 340,000 compounds, 0.43% hits | Am2.2-beta2AR cells, FAP receptor internalization, flow cytometry | AID 504454 | response, % (test concentration not listed);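 active = response above a set limit, near 3 SD of response in nonfluorescent compounds, cut at about 42% in these data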
MC4R ag barr: human MC4R agonism via beta-arrestin. P32245. AID 540308. activation, % at 8.9 µM. U2OS MC4R beta-arrestin complementation, luminescence; percent of melanotan II response, DMSO zero. 360,000 compounds, 0.98% hits;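 active = activation above a per-plate cutoff, the mean activation of sample wells on that plate plus 3 SD, cut at about 8% in these data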
TAAR1 ag confirm: human TAAR1 agonism, confirmed | shares compounds with TAAR1 ag | CHO RD-HGA16 TAAR1, Fluo-8 calcium fluorescence; scaled: DMSO 0%, maximal phenethylamine 100% | activation, % at 3 µM | 2,400 compounds, 82% hits | AID 651783;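 active = activation above a cutoff set at the run's mean compound activation plus 3 SD, cut at about 39% in these data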
Ga16 nonsel ag: counter-screen for TAAR1 agonists: nonselective agonists in parental cells. activation, % at 3 µM. 2,400 compounds, 50% hits. AID 651787. shares compounds with TAAR1 ag. CHO-Ga16 parental, Fluo-8 calcium fluorescence; normalized to maximal ATP response, DMSO zero;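 active = activation above the run cutoff, the mean activation over all tested wells plus 3 SD, cut at about 12% in these data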;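 also: 0% = DMSO wells and 100% = maximal ATP response on the peak over basal ratio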
TAAR1 desens: counter-screen for human TAAR1 agonists: agonists that desensitize TAAR1. shares compounds with TAAR1 ag. CHO RD-HGA16 hTAAR1, Fluo-8 calcium, beta-PEA response inhibition. inhibition, % at 3 µM. 2,400 compounds, 46% hits;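 active = inhibition above the run cutoff, the mean inhibition of all test compounds plus 3 SD, cut at about 49% in these data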;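 also: beta-PEA stimulus applied at its EC80; loss of beta-PEA calcium signal after compound pretreatment read as receptor desensitization; 0% = DMSO with beta-PEA at EC80 and 100% = DMSO alone without agonist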
Ga16 nonsel ant: nonselective Ga16 antagonism, counter-screen. shares compounds with TAAR1 ag. CHO-Ga16 ATP-induced calcium, Fluo-8 fluorescence. inhibition, % at 3 µM. 2,400 compounds, 39% hits. AID 651952;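 active = inhibition above the plate's mean compound inhibition plus 3 SD, computed per plate, cut at about 22% in these data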;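 also: 0% = EC80 ATP with DMSO and 100% = DMSO wells without ATP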
Numbers without * were called inactive; nt = no result given.

SMILES	TAAR1 ag	MC4R antagonist	TAAR1 antagonist	m5-HT2A agonist	Beta2AR agonist	MC4R ag barr	TAAR1 ag confirm	Ga16 nonsel ag	TAAR1 desens	Ga16 nonsel ant
Cc1cccc(Nc2nc(NCc3ccco3)c3ccccc3n2)c1	70*	-3	31	-9	39	0	50*	4	48	28*
Cc1ccc(/C([O-])=C(/C(=S)NCc2ccccc2)[n+]2cccc(CO)c2)cc1[N+](=O)[O-]	1	11	2	-3	-2	0	nt	nt	nt	nt
Cn1c(-c2ccccc2)c(C#Cc2ccc(N)cc2)c2ccccc21	0	9	13	-4	3	0	nt	nt	nt	nt
CCN(CC)C(=O)C1=C(C)N(Cc2ccccc2)C(=O)C(CC(=O)NCc2ccco2)C1 (configuration not stated)	-1	7	-10	-1	nt	2	nt	nt	nt	nt
CC1(C(=O)NC(=S)NNC(=O)c2ccncc2)CCCCC1	92*	15	24	-3	1	-1	70*	52*	22	23*
Cc1sc(NC(=O)CSc2nnc(COc3ccccc3)n2C)c(C#N)c1C	53*	12	47	-1	-3	7	11	4	19	8
O=c1c2ccccc2sn1-c1ccc(F)cc1	57*	14	22	1	-11	-3	30	31*	17	15
Cc1cccc(N2CCN(C(=O)c3cccc(NC4=NC5CS(=O)(=O)CC5S4)c3)CC2)c1C (configuration not stated)	5	9	-14	-3	13	0	nt	nt	nt	nt
Cc1cccc(NC(=S)NC(=O)Cc2ccccc2)c1C	82*	-3	65*	8	-1	6	77*	55*	46	32*
N#Cc1cccc(NC(=O)Nc2cccs2)c1	58*	-3	17	-1	-3	1	74*	16*	40	27*
CCN(CC)C(=O)C1=C(C)N(CCCN2CCCC2=O)C(=O)C(CC(=O)NCc2ccco2)C1 (configuration not stated)	1	17	8	8	nt	-1	nt	nt	nt	nt
O=C(NCCN1CCN(c2cccc(Cl)c2)CC1)Nc1ccccc1	16	14	17	-9	-10	1	nt	nt	nt	nt
N#C/C(=C\c1ccc(N2CCOCC2)o1)c1nc2ccccc2[nH]1	92*	-14	27	0	-36	-1	76*	101*	58*	52*
Cc1ccc(OCC(=O)NNC(=S)NC(=O)C2CC2)c(C)c1	49*	7	14	-5	1	-8	48*	50*	36	39*
COCCn1nnnc1CN(Cc1cccnc1)Cc1cc2cc(OC)ccc2[nH]c1=O	4	1	-1	1	-9	-2	nt	nt	nt	nt
O=C(c1ccccc1)c1ccc(OCC(O)CNCc2ccc(Cl)cc2)cc1 (configuration not stated)	49*	2	18	-1	5	4	48*	17*	26	28*
CCCCN(C)C(=O)C1CCCN(S(=O)(=O)c2ccc3c(c2)CC(C)N3C(=O)C2CC2)C1 (configuration not stated)	-1	2	-8	2	-1	-4	nt	nt	nt	nt
CCOC(=O)c1c(NC(=O)Cn2nc(C(F)F)cc2C(F)F)sc(C)c1C	-2	16	-2	-2	0	-1	nt	nt	nt	nt
O=Nc1ccc(Br)cn1	2	nt	-8	nt	nt	nt	nt	nt	nt	nt
COc1cccc(Nc2nc(C(N)C3CCCCC3)cs2)n1 (configuration not stated)	53*	-1	15	-1	nt	4	47*	18*	28	23*
CCc1ccc(C(O)c2ncc(-c3ccccc3Cl)[nH]2)cc1 (configuration not stated)	9	3	12	0	nt	3	nt	nt	nt	nt
O=c1cc(C=NNc2ccccc2)[nH]c(=O)[nH]1	nt	-28	nt	-3	-2	-2	nt	3	nt	11
Cc1ccc2nc(COC(=O)c3cccnc3Cl)cc(=O)n2c1	3	7	1	-4	nt	0	nt	nt	nt	nt
CC(C)[C@H](NC(=O)c1ccc(Cl)c(Cl)c1)C(=O)N1CCC[C@H]1C(=O)NCCc1ccccc1Cl	53*	nt	80*	nt	nt	nt	82*	0	98*	2
CC(=O)N1CCOc2ccc(S(=O)(=O)NCCc3ccc(Cl)cc3)cc21	5	2	-23	0	5	-2	nt	nt	nt	nt
SMILES	TAAR1 ag	MC4R antagonist	TAAR1 antagonist	m5-HT2A agonist	Beta2AR agonist	MC4R ag barr	TAAR1 ag confirm	Ga16 nonsel ag	TAAR1 desens	Ga16 nonsel ant
COc1ccc(OC)c(Nc2nc(NCc3ccco3)c3ccccc3n2)c1	3	-11	-1	3	7	0	nt	nt	nt	nt
COc1cc(N(C)C)ccc1[C@]1(O)C(=O)N(C)c2ccc(Br)cc21	3	nt	0	10	nt	nt	nt	nt	nt	nt
O=C(Nc1ccccc1F)N1CCCC1c1cccnc1 (configuration not stated)	3	0	-18	-1	1	-1	nt	nt	nt	nt
NC(Cc1ccc(C(F)(F)F)cc1)c1csc(Nc2cc(Oc3ccccc3)ncn2)n1 (configuration not stated)	48*	7	9	10	nt	5	38*	21*	43	38*
COc1ccc(C(=O)CCC(=O)NCCc2c[nH]c3ccccc23)cc1	5	12	8	-4	-2	-1	nt	nt	nt	nt
O=C(N/N=C/c1ccc(O)c(O)c1)N/N=C/c1ccc(O)c(O)c1	98*	-5	27	-3	5	1	83*	-1	73*	1
C#CCNC(=O)C[C@H]1C[C@@]2(C(=O)OC)C(=C[C@H](C(C)(C)C)O[C@@H]2C)N(Cc2ccc3c(c2)OCO3)C1=O	7	nt	-20	nt	nt	nt	nt	nt	nt	nt
COC(=O)[C@]12CCCCC=C1N(Cc1cccc3ccccc13)C(=O)[C@H](CC(=O)NCc1ccccc1)C2	2	nt	42	1	nt	nt	nt	nt	nt	nt
